How the values were obtained:
[1] = system: Mus musculus; experiment: Anxiolytic activity in NMRI BR mice after ip administration by PTZ test; format: functional
Summary of the method: (§1)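 Male mice (NMRI BR at elbion, three per dose; CF-1 at NIH, up to five) given compound or vehicle i.p. at 30, 100, 300 mg/kg, 30 min and 4 h pretreatment. PTZ 85 mg/kg s.c. into neck, then 30 min observation for first generalized clonic seizure with loss of righting reflex.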

[2] = target: GABA-A receptor; anion channel (Rattus norvegicus) (UniProt O09028+P15431+P18506+P18508+P19969+P20236+P23574+P23576+P28471+P28473+P30191+P62813+P63079+P63138+Q91ZM7+Q9ES14); experiment: Inhibition of Wistar rat benzodiazepine receptor at 2 uM; format: protein-complex assay
[3] = Partition coefficient of the compound, log P; format: physicochemical; settings: octanol/water
Summary of the method: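 Experimental 1-octanol/water partition coefficient.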

[4] = system: Mus musculus; experiment: Neurotoxicological activity in NMRI BR mice after ip administration by rotarod test; format: functional
Summary of the method: (§2)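 Male mice (CF-1 at NIH; NMRI BR at elbion), trained beforehand, dosed i.p. Motor impairment was defined as failure to stay on a rod (6 rpm, 0.9 cm diameter) for 1 min in at least one of three trials. The same animals were tested at several times (≥3 doses, n = 8/group). TD50 at peak time by probit analysis.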

[5] = system: Rattus norvegicus; experiment: Neurotoxicological activity in rat after oral administration by rotarod test; format: functional
Summary of the method: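 Trained male rats dosed orally. Motor impairment was defined as failure to stay on a rod (8 rpm, 6 cm diameter) for 1 min in at least one of three trials. The same animals were tested at several time points (≥3 dose groups, n = 8/group). TD50 at time of peak neurotoxicity by probit analysis.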

[6] = system: Rattus norvegicus; experiment: Anxiolytic activity in rat after oral administration by PTZ test; format: functional
Summary of the method: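 Rats dosed orally. PTZ 70 mg/kg given s.c., then 30 min observation for first generalized clonic seizure with loss of righting reflex. Protection was measured at several pretreatment times (n = 3-4), and the peak time was used for the dose-response.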

[7] = system: Rattus norvegicus; experiment: Anxiolytic activity in rat after oral administration by vogel conflict test; format: functional; settings: read-out: MED
Summary of the method: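 Modified Vogel conflict test in rats after oral dosing. Water-deprived 24 h, trained to drink 5.0% glucose for 5 min, deprived a further 24 h. The 210 s test session had 30 s unpunished drinking, then 180 s with mild shock on touching the drinking tube. Punished and unpunished licks counted. Minimal effective dose reported.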

[8] = target: GABA-A receptor; anion channel; experiment: Binding affinity to Wistar rat benzodiazepine receptor; format: protein-complex assay
Summary of the method: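 Rat (male Wistar, 180-200 g) whole-brain membranes without cerebellum in 0.05 M Tris/HCl pH 7.7. Bound ligand separated on filters and counted by scintillation. IC50 from 6-10 concentrations, Ki by Cheng-Prusoff, at least four repeats averaged.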

[9] = system: Mus musculus; experiment: Anxiolytic activity in CF1 mice after ip administration by PTZ test; format: functional; summary of the method: as §1
[10] = system: Mus musculus; experiment: Neurotoxicological activity in CF1 mice after ip administration by rotarod test; format: functional; summary of the method: as §2
[11] = system: Cynomolgus monkey; experiment: Plasma concentration in cynomolgus monkey at 30 mg/kg, po; format: ADME, organism-based, Macaca fascicularis; design: dose 30 mg/kg, route oral; settings: in vivo
[12] = system: Cynomolgus monkey; experiment: Plasma concentration in cynomolgus monkey at 5 mg/kg, po; format: ADME, organism-based, Macaca fascicularis; design: dose 5 mg/kg, route oral; settings: in vivo

Row | SMILES | ED50 [1] | inhibition [2] | logP [3] | TD50 [4] | TD50 [5] | ED50 [6] | minimal effective dose [7] | Ki [8] | ED50 [9] | TD50 [10] | concentration [11] | concentration [12]
1 | O=C1N=C(N2CCOCC2)CN1c1ccc(Cl)c(Cl)c1 | > 300 mg/kg | < 20% | 1.9 | > 300 mg/kg |  |  |  |  |  |  |  | 
2 | CN1C(=O)CN=C(c2ccccc2)c2cc(Cl)ccc21 [DIAZEPAM] | 0.4 mg/kg |  |  | 2 mg/kg | 13 mg/kg | 6.3 mg/kg | 1 mg/kg |  |  |  |  | 
3 | CN(C1=NC(=O)N(c2ccc(Cl)cc2)C1)C1CCCCC1 | > 300 mg/kg |  | 2.7 | > 300 mg/kg |  |  |  |  |  |  |  | 
4 | O=c1cc(-c2ccccc2)on1-c1ccc(Cl)cc1 | 253 mg/kg |  | 4.1 | < 300 mg/kg |  |  |  |  |  |  |  | 
5 | O=C1N=C(N2CCOCC2)CN1Cc1c(Cl)cccc1Cl | > 300 mg/kg |  | 1.3 | > 300 mg/kg |  |  |  |  |  |  |  | 
6 | O=C1N=C(N2CCCC2)CN1c1ccc(Cl)cc1 | > 300 mg/kg |  | 2 | > 300 mg/kg | > 500 mg/kg | 14.2 mg/kg | 3 mg/kg | 4.29 µM |  |  |  | 
7 | O=C1C=C(N2CCCC2)CN1c1ccc(Cl)cc1 | > 300 mg/kg |  |  | > 300 mg/kg |  | > 200 mg/kg |  | 0.067 µM |  |  |  | 
8 | O=C1N=C(N2CCOCC2)CN1c1ccc(Br)cc1 | 21.8 mg/kg |  | 1.4 | 345 mg/kg | 473 mg/kg | 27.7 mg/kg | 100 mg/kg | 3.06 µM |  |  |  | 
9 | O=C1N=C(N2CCOCC2)CN1Cc1ccccc1 | > 300 mg/kg | < 20% | 0.5 | > 300 mg/kg |  |  |  |  |  |  |  | 
10 | O=C1N=C(N2CCOCC2)CN1c1ccccc1 | 121 mg/kg |  | 0.6 | > 300 mg/kg |  |  |  | 6.28 µM |  |  |  | 
11 | O=C1N=C(N2CCOCC2)CN1c1cccc(Cl)c1 | > 300 mg/kg | < 20% | 1.3 | > 300 mg/kg |  |  |  |  |  |  |  | 
12 | Clc1ccc(-n2cnc(-c3ccccc3)c2)cc1 | > 300 mg/kg |  | 3.7 | > 300 mg/kg |  |  |  | 3.29 µM |  |  |  | 
13 | O=C1C=C(N2CCCC2)C(=O)N1c1ccc(Cl)cc1 | > 300 mg/kg |  | 3 | > 300 mg/kg |  |  |  | 3.26 µM |  |  |  | 
14 | CN(C)C1=NC(=O)N(c2ccc(Cl)cc2)C1 | > 300 mg/kg | < 20% | 1.6 | > 300 mg/kg |  |  |  |  |  |  |  | 
15 | O=C1C=C(N2CCCC2)C(=O)N1c1ccc(F)cc1 | > 200 mg/kg | < 20% | 2.3 | > 300 mg/kg |  |  |  |  |  |  |  | 
16 | O=C1C=C(N2CCOCC2)CN1c1ccc(F)c(Cl)c1 | 22.3 mg/kg |  | 2.2 | < 100 mg/kg |  |  |  | 2.05 µM |  |  |  | 
17 | O=C1N=C(N2CCOCC2)CN1c1ccc(I)cc1 |  |  | 1.7 |  | > 50 mg/kg | 50 mg/kg |  |  | 43 mg/kg | > 300 mg/kg |  | 
18 | Clc1ccc(-c2cnn(-c3ccccn3)c2)cc1 | > 300 mg/kg |  | 4.3 | > 300 mg/kg |  |  |  |  |  |  |  | 
19 | O=C1N=C(N2CCCCCC2)CN1c1ccc(Cl)cc1 | > 300 mg/kg |  |  | > 300 mg/kg |  |  |  | 11.6 µM |  |  |  | 

Row | SMILES | ED50 [1] | inhibition [2] | logP [3] | TD50 [4] | TD50 [5] | ED50 [6] | minimal effective dose [7] | Ki [8] | ED50 [9] | TD50 [10] | concentration [11] | concentration [12]
20 | Cc1ccc(N2CC(N3CCOCC3)=CC2=O)cc1 | 89.3 mg/kg |  | 1.4 | 100 mg/kg |  |  |  | 0.344 µM |  |  |  | 
21 | O=C1N=C(N2CCOCC2)CN1Cc1ccccc1Cl | > 300 mg/kg |  | 1 | > 300 mg/kg |  |  |  |  |  |  |  | 
22 | O=C1N=C(N2CCCCCCC2)CN1c1ccc(Cl)cc1 | > 300 mg/kg |  | 2.7 | > 300 mg/kg |  |  |  |  |  |  |  | 
23 | O=C1C=C(N2CCOCC2)CN1c1ccc(Cl)cc1 | 10.9 mg/kg |  | 1.9 | 97 mg/kg | > 500 mg/kg |  | 10 mg/kg | 0.141 µM |  | 60.9 mg/kg |  | 
24 | O=C1N=C(N2CCOCC2)CN1c1ccc(Cl)cc1 [IMEPITOIN] |  |  | 1.5 | 75.6 mg/kg | 998 mg/kg |  | 3 mg/kg | 4.35 µM | 17.2 mg/kg | 176 mg/kg | 39 µM | 
25 | O=c1oc(-c2ccccc2)nn1-c1ccc(Cl)cc1 | > 300 mg/kg | < 20% | 2.6 | > 300 mg/kg |  |  |  |  |  |  |  | 
26 | O=C1C=C(N2CCOCC2)CN1c1ccc(F)cc1 | 337 mg/kg |  |  | > 300 mg/kg |  |  |  | 0.494 µM |  |  |  | 
27 | CC(c1ccccc1)N1CC(N2CCOCC2)=NC1=O (configuration not stated) | > 300 mg/kg |  | 0.8 | > 100 mg/kg |  |  |  |  |  |  |  | 
28 | O=C1C=C(N2CCOCC2)C(=O)N1c1ccc(F)cc1 | 128 mg/kg | < 20% | 1.5 | > 100 mg/kg |  |  |  |  |  |  |  | 
29 | COC1(OC)C(N2CCOCC2)=NC(=O)N1c1ccc(Cl)cc1 | > 100 mg/kg | < 20% | 1.7 | > 30 mg/kg |  |  |  |  |  |  |  | 
30 | O=C1C=C(N2CCCCCC2)CN1c1ccc(Cl)cc1 | 234 mg/kg |  | 3.4 | > 100 mg/kg |  |  |  | 0.44 µM |  |  |  | 
31 | CN1CCN(C2=NC(=O)N(c3ccc(Cl)cc3)C2)CC1 | > 300 mg/kg | < 20% | 2.2 | > 100 mg/kg |  |  |  |  |  |  |  | 
32 | O=C1C=C(N2CCOCC2)C(=O)N1c1ccc(Cl)cc1 | 120 mg/kg |  | 2.3 | > 300 mg/kg |  |  |  | 8.88 µM |  |  |  | 
33 | Cc1cccc(N2CC(N3CCOCC3)=CC2=O)c1 | 62.3 mg/kg |  | 1.5 | < 100 mg/kg |  |  |  | 4.45 µM |  |  |  | 
34 | O=C1N=C(N2CCOCC2)CN1c1ccc(F)cc1 |  | < 20% |  |  | > 60 mg/kg | 34.1 mg/kg |  |  | 35 mg/kg | > 500 mg/kg |  | 
35 | O=C1C=C(c2ccc(Cl)cc2)C(=O)N1c1ccc(Cl)cc1 | > 300 mg/kg | < 20% | 3 | > 300 mg/kg |  |  |  |  |  |  |  | 
36 | O=c1cc(-c2ccccc2)[nH]n1-c1ccc(Cl)cc1 | > 300 mg/kg | < 20% | 2.6 | > 300 mg/kg |  |  |  |  |  |  |  | 
37 | Clc1ccc(-c2noc(N3CCOCC3)n2)cc1 | > 300 mg/kg |  | 3.1 | > 300 mg/kg |  |  |  | 26.1 µM |  |  |  | 
38 | O=C1C2C=Nc3ccccc3C2=NN1c1ccc(Cl)cc1 (configuration not stated) [CGS-9896] | 1.36 mg/kg |  |  | 302 mg/kg | > 500 mg/kg | 2.7 mg/kg | 0.3 mg/kg | 0.0024 µM |  |  |  | 27 nM

— ChEMBL document CHEMBL1138158, “Synthesis, pharmacology, and structure-activity relationships of novel imidazolones and pyrrolones as modulators of GABAA receptors” (J Med Chem, 2006)
